According to ChEMBL document CHEMBL1811775, “Brominated arginine-derived alkaloids from the red sea sponge Suberea mollis” (J Nat Prod, 2011):
≈ marks a conversion by molar mass, not a printed value. Calls of active or inactive are those of the source. The rule behind the calls is not given here.

Legend:
Staphylococcus aureus [1] = experiment: Antibacterial activity against Staphylococcus aureus ATCC 6538P at 15 ug/disk after 24 hrs by agar diffusion method; type: functional; settings: read-out: IZ
How it was run: (§1)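 Reference drugs were tested in the same agar diffusion series at the stated loads: chloramphenicol 30 μg/disk, ciprofloxacin 5 μg/disk, erythromycin 15 μg/disk, and clotrimazole 10 mg/mL (100 μL). Plates were read at 37 C for 24 h, and inhibition zones were recorded in mm.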

Staphylococcus aureus [2] = experiment: Antibacterial activity against Staphylococcus aureus ATCC 6538P after 24 hrs by agar diffusion method; type: functional
How it was run: (§2)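 Agar cup diffusion against the listed ATCC strains. Each compound was dissolved at 1 mg/mL in DMF, and 100 μL was placed in each cup. Plates were incubated at 37 C for 24 h, and the inhibition zone diameters were measured in mm.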

Candida albicans [3] = experiment: Antifungal activity against Candida albicans ATCC 2091 after 24 hrs by agar diffusion method; type: functional; how it was run: as §2
Escherichia coli = experiment: Antibacterial activity against Escherichia coli ATCC 35218 after 24 hrs by agar diffusion method; type: functional; how it was run: as §2
Klebsiella pneumoniae [4] = experiment: Antibacterial activity against Klebsiella pneumoniae ATCC 10032 after 24 hrs by agar diffusion method; type: functional, organism-based; how it was run: as §2
Pseudomonas aeruginosa [5] = experiment: Antibacterial activity against Pseudomonas aeruginosa ATCC 9027 after 24 hrs by agar diffusion method; type: functional, organism-based; how it was run: as §2
[6] = tested on: Radical scavenging activity; experiment: Antioxidant activity assessed as DPPH radical scavenging activity after 30 mins by TLC […] assay; type: functional
How it was run: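 TLC autographic DPPH assay. Samples at 1 mg/mL in MeOH were spotted at 6 μg each as 4 mm spots, with vitamin E as the positive control. The plate was sprayed with 0.2% (w/v) DPPH in MeOH, and scavenging spots were read 30 min after spraying.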

HeLa = experiment: Cytotoxicity against human HeLa cells after 72 hrs by MTT assay; type: functional, cell-based
How it was run: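 HeLa cells were plated overnight at 37 C in 5% CO2. Samples were serially diluted 1:4 down the plate, with adriamycin and DMSO as controls. After 72 h, viability was read at 490 nm as MTS reduction to formazan. IC50 (μg/mL) was calculated from the dilution series.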

Pseudomonas aeruginosa [7] = experiment: microbe, parasite or virus in culture; settings: ATCC 9027, 24 h, read-out: IZ
Candida albicans [8] = experiment: Antifungal activity against Candida albicans ATCC 2091 at 10 mg/mL after 24 hrs by agar diffusion method; type: functional; settings: ATCC 2091, 24 h, read-out: IZ; how it was run: as §1
Klebsiella pneumoniae [9] = experiment: Antibacterial activity against Klebsiella pneumoniae ATCC 10032 at 30 ug/disk after 24 hrs by agar diffusion method; type: functional; settings: ATCC 10032, 24 h, read-out: IZ; how it was run: as §1
Staphylococcus aureus [10] = experiment: Antibacterial activity against Staphylococcus aureus ATCC 6538P at 30 ug/disk after 24 hrs by agar diffusion method; type: functional; settings: read-out: IZ; how it was run: as §1
Pseudomonas aeruginosa [11] = experiment: Antibacterial activity against Pseudomonas aeruginosa ATCC 9027 at 30 ug/disk after 24 hrs by agar diffusion method; type: functional; settings: ATCC 9027, 24 h, read-out: IZ
How it was run: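 Agar diffusion against P. aeruginosa ATCC 9027, using reference antibiotic disks at 30 μg/disk. Plates incubated at 37 C for 24 h, and the inhibition zone diameter read in mm.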

Structure (SMILES): CC[C@H]1OC(=O)[C@H](C)[C@@H](O[C@H]2C[C@@](C)(OC)[C@@H](O)[C@H](C)O2)[C@H](C)[C@@H](O[C@@H]2O[C@H](C)C[C@H](N(C)C)[C@H]2O)[C@](C)(O)C[C@@H](C)C(=O)[C@H](C)[C@@H](O)[C@]1(C)O [ERYTHROMYCIN]
- zone of inhibition at 15 µg/disc (Staphylococcus aureus [1]): 8 mm

Structure (SMILES): COC1=C(Br)[C@H](O)[C@@]2(C=C1Br)CC(C(=O)NCCCCNC(=O)C1=NO[C@]3(C=C(Br)C(OC)=C(Br)[C@@H]3O)C1)=NO2 [AEROTHIONIN]
- inhibition zone (IZ) (Staphylococcus aureus [2]): 5 mm
- Activity (Candida albicans [3]): inactive

Structure (SMILES): COc1ccc(/C=C/C(=O)N[C@H](CCCNC(=N)N)C(=O)O)cc1Br
- Activity (Staphylococcus aureus [2]): inactive
- Activity (Escherichia coli): inactive
- Activity (Candida albicans [3]): inactive
- Activity (Klebsiella pneumoniae [4]): inactive
- Activity (Pseudomonas aeruginosa [5]): inactive

Structure (SMILES): COc1ccc(O)c(CC(N)=O)c1Br [SUBEREAPHENOL]
- inhibition zone (IZ) (Staphylococcus aureus [2]): 10 mm
- inhibition zone (IZ) (Escherichia coli): 18 mm
- inhibition zone (IZ) (Candida albicans [3]): 20 mm
- Activity [6]: Active
- IC50 (HeLa): 19 µg/mL (≈ 73.1 µM)

Structure (SMILES): O=C(O)c1cn(C2CC2)c2cc(N3CCNCC3)c(F)cc2c1=O [CIPROFLOXACIN]
- zone of inhibition at 5 µg/disc (Pseudomonas aeruginosa [7]): 8 mm

Structure (SMILES): NC(=O)CC1(O)C=C(Cl)C(=O)C(Cl)=C1 [DICHLOROVERONGIAQUINOL]
- inhibition zone (IZ) (Escherichia coli): 15 mm
- Activity (Candida albicans [3]): inactive
- IC50 (HeLa): 13 µg/mL (≈ 55.1 µM)

Structure (SMILES): Clc1ccccc1C(c1ccccc1)(c1ccccc1)n1ccnc1 [CLOTRIMAZOLE]
- zone of inhibition at 10000 µg/mL (Candida albicans [8]): 28 mm

Structure (SMILES): COc1c(Br)cc(/C=C/C(=O)N[C@H](CCCNC(=N)N)C(=O)O)cc1Br
- Activity (Staphylococcus aureus [2]): inactive
- Activity (Escherichia coli): inactive
- Activity (Candida albicans [3]): inactive
- Activity (Klebsiella pneumoniae [4]): inactive
- Activity (Pseudomonas aeruginosa [5]): inactive

Structure (SMILES): COC1=C(Br)[C@H](O)[C@@]2(C=C1Br)CC(C(=O)NCCCCNC(=N)N)=NO2 [PUREALDIN L]
- inhibition zone (IZ) (Staphylococcus aureus [2]): 5 mm
- Activity (Candida albicans [3]): inactive

Structure (SMILES): O=C(N[C@H](CO)[C@H](O)c1ccc([N+](=O)[O-])cc1)C(Cl)Cl [CHLORAMPHENICOL]
- zone of inhibition at 30 µg/disc (Klebsiella pneumoniae [9]): 10 mm
- zone of inhibition at 30 µg/disc (Staphylococcus aureus [10]): 9 mm
- zone of inhibition at 30 µg/disc (Pseudomonas aeruginosa [11]): 7 mm
